Test results taken from ChEMBL document CHEMBL4017446, “Discovery of (2-aminophenyl)methanol as a new molecular chaperone that rescues the localization of P123S mutant pendrin stably expressed in HEK293 cells” (Bioorg Med Chem, 2017).
Calls of active or inactive are those of the source. No cut-off for these calls is given here.

Key:
HEK293 [1] = experiment: Cytotoxicity against HEK293 cells harboring pendrin P123S mutant assessed as decrease in cell viability at 15 mM after 72 hrs by MTT assay; assay type: cell-based; conditions: human, hek293, 72 h, 15000 µM
[2] = test system: T1, Pendrin (Homo sapiens), O43511 [P123S]; experiment: Chaperone activity at recombinant human C-terminal FLAG-tagged pendrin P123S mutant expressed in HEK293 cells assessed as increase in localization of protein mutant in plasma membrane at 1 to 30 mM after 12 hrs by DAPI staining based immunofluorescence microscopic analysis; assay type: cell-based
T1 sequence (whole entry): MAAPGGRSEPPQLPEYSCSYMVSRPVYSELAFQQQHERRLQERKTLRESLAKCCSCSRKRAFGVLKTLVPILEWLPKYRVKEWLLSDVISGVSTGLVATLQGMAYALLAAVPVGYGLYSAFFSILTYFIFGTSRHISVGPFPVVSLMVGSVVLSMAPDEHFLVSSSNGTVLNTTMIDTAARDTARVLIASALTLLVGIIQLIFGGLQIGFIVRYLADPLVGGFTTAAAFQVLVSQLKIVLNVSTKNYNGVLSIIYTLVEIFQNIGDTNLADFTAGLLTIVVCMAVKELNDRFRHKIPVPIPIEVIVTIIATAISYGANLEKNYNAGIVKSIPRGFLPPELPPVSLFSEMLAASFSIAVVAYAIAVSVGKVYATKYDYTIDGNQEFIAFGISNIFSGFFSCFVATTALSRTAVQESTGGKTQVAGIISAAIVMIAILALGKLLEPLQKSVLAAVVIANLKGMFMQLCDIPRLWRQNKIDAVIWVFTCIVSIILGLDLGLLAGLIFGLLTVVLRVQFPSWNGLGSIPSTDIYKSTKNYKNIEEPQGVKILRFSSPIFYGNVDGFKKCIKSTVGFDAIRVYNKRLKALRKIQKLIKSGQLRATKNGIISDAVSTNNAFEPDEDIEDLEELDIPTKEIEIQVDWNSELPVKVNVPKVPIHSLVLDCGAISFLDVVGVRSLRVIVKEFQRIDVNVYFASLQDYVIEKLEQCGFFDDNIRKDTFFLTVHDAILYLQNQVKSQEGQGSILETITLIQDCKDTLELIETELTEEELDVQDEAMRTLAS
Method in brief: (§1)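 Stable P123S pendrin HEK293 cells were screened in 96-well plates after 12 h exposure to compound or 0.1% DMSO. WT cells with vehicle served as positive control. Cells were anti-FLAG/DAPI immunostained, and about 100 cells per field across 100 fields were imaged by automated high-content analysis. The read-out was cytoplasmic fluorescence intensity in a 5-pixel band 2–7 pixels inside the cell outline.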

HEK293 [3] = experiment: Cytotoxicity against HEK293 cells harboring pendrin P123S mutant after 72 hrs by MTT assay; assay type: cell-based; conditions: Homo sapiens, HEK293, 72 h
Method in brief: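 Stable P123S pendrin HEK293 cells were seeded at 5 × 10^4 cells/well and preincubated 12 h at 37 °C. Cells were then exposed to compound at various concentrations in RPMI-1640 for 72 h. Viability was measured by MTT, and IC50 was taken from semilogarithmic dose-response plots. Triplicate experiments.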

[4] = test system: T1, Pendrin (Homo sapiens), O43511 [P123S]; experiment: Chaperone activity at recombinant human C-terminal FLAG-tagged pendrin P123S mutant expressed in HEK293 cells assessed as increase in fluorescence intensity ratio of plasma membrane to cytoplasm measured after 12 hrs by DAPI staining based immunofluorescence microscopic method; assay type: cell-based
Method in brief: (§2)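 Stable HEK293 line expressing FLAG-tagged P123S pendrin, grown in 10% FBS-RPMI-1640, treated 12 h with compound or vehicle (0.1% DMSO) in 35 mm dishes. Cells were fixed in 4% paraformaldehyde, stained with anti-FLAG primary antibody, Alexa Fluor 546 secondary and DAPI, and imaged by confocal microscopy. Mean intensities of 20 regions ([…]) in plasma membrane and cytoplasm gave the M/C ratio; 6–9 cells averaged.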

[5] = test system: T1, Pendrin (Homo sapiens), O43511 [P123S]; experiment: Chaperone activity at recombinant human C-terminal FLAG-tagged pendrin P123S mutant expressed in HEK293 cells assessed as translocation of mutant protein from cytoplasm to plasma membrane at 3 mM measured after 12 hrs by DAPI staining based immunofluorescence microscopic analysis; assay type: cell-based
Method in brief: (§3)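 HEK293 cells stably expressing FLAG-tagged P123S pendrin were incubated 12 h with compound or 0.1% DMSO in dishes. WT-pendrin cells given vehicle served as reference. Cells were fixed in paraformaldehyde, blocked in 1% BSA, stained with anti-FLAG/Alexa Fluor 546 secondary plus DAPI, and membrane versus cytoplasmic localization was judged by confocal imaging.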

[6] = test system: T1, Pendrin (Homo sapiens), O43511 [P123S]; experiment: (§4) Chaperone activity at recombinant human C-terminal FLAG-tagged pendrin P123S mutant expressed in HEK293 cells assessed as intracellular localization of mutant protein in plasma membrane at 10 mM incubated for 12 hrs followed by compound washout measured after 6 hrs by DAPI staining based immunofluorescence microscopic analysis; assay type: cell-based
Method in brief: (§5)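 Stable P123S pendrin HEK293 cells (5 × 10^4/well) were exposed to compound or 0.1% DMSO for 12 h, washed with PBS, then kept in fresh medium for 0, 6 or 12 h. They were then anti-FLAG/DAPI immunostained and imaged by confocal microscopy to follow pendrin distribution at the plasma membrane. Triplicate experiments.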

[7] = test system: T1, Pendrin (Homo sapiens), O43511 [P123S]; experiment: as §4, with “12” for “6”; assay type: cell-based; method in brief: as §5
[8] = test system: T1, Pendrin (Homo sapiens), O43511 [P123S]; experiment: Chaperone activity at recombinant human C-terminal FLAG-tagged pendrin P123S mutant expressed in HEK293 cells assessed as fluorescence intensity ratio of plasma membrane to cytoplasm at 10 mM measured after 12 hrs by DAPI staining based immunofluorescence microscopic method; assay type: cell-based; method in brief: as §2
HEK293 [9] = experiment: Induction of HEK293 cell aggregation measured after 12 hrs by DAPI staining based immunofluorescence microscopic method; conditions: human, hek293, 12 h
Method in brief: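 Stable P123S pendrin HEK293 cells were incubated with compound for 12 h in 35 mm dishes, then immunostained with anti-FLAG and DAPI. Cell aggregation was observed under a fluorescence microscope.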

[10] = test system: T1, Pendrin (Homo sapiens), O43511 [P123S]; experiment: Chaperone activity at recombinant human C-terminal FLAG-tagged pendrin P123S mutant expressed in HEK293 cells assessed as translocation of mutant protein from cytoplasm to plasma membrane at 1 to 10 mM measured after 12 hrs by DAPI staining based immunofluorescence microscopic analysis; assay type: cell-based; method in brief: as §3
[11] = test system: T1, Pendrin (Homo sapiens), O43511 [P123S]; experiment: Chaperone activity at recombinant human C-terminal FLAG-tagged pendrin P123S mutant expressed in HEK293 cells assessed as translocation of mutant protein from cytoplasm to plasma membrane at 0.1 mM measured after 12 hrs by DAPI staining based immunofluorescence microscopic analysis; assay type: cell-based; method in brief: as §3
[12] = test system: T1, Pendrin (Homo sapiens), O43511 [P123S]; experiment: as §4, with “0.1” for “10”, “12” for “6”; assay type: cell-based; method in brief: as §5
[13] = test system: T1, Pendrin (Homo sapiens), O43511 [P123S]; experiment: Potency index, ratio of compound effect to salicylate effect for chaperone activity at recombinant human C-terminal FLAG-tagged pendrin P123S mutant expressed in HEK293 cells assessed as translocation of mutant protein from cytoplasm to plasma membrane; assay type: cell-based
[14] = test system: T1, Pendrin (Homo sapiens), O43511 [P123S]; experiment: as §4, with “0.1” for “10”; assay type: cell-based; method in brief: as §5
[15] = test system: T1, Pendrin (Homo sapiens), O43511 [P123S]; experiment: Chaperone activity at recombinant human C-terminal FLAG-tagged pendrin P123S mutant expressed in HEK293 cells assessed as fluorescence intensity ratio of plasma membrane to cytoplasm at 0.1 mM measured after 12 hrs by DAPI staining based immunofluorescence microscopic method; assay type: cell-based; method in brief: as §2
[16] = test system: T1, Pendrin (Homo sapiens), O43511 [P123S]; experiment: Chaperone activity at recombinant human C-terminal FLAG-tagged pendrin P123S mutant expressed in HEK293 cells assessed as fluorescence intensity ratio of plasma membrane to cytoplasm at 0.3 mM measured after 12 hrs by DAPI staining based immunofluorescence microscopic method; assay type: cell-based; method in brief: as §2
[17] = test system: T1, Pendrin (Homo sapiens), O43511 [P123S]; experiment: Chaperone activity at recombinant human C-terminal FLAG-tagged pendrin P123S mutant expressed in HEK293 cells assessed as increase in localization of protein mutant in plasma membrane at 0.03 to 1 mM after 12 hrs by DAPI staining based immunofluorescence microscopic analysis; assay type: cell-based; method in brief: as §1

In the case of O=C(O)c1ccc(O)c(O)c1 [PROTOCATECHUIC ACID], the Activity (HEK293 [1]) is reported as 37%, the Activity [2] is reported as “inactive” and the IC50 (HEK293 [3]) is reported as over 15 mM.

In the case of CC(O)CC(=O)O (stereo unspecified), the Activity [2] is reported as “Active” and the IC50 (HEK293 [3]) is reported as over 15 mM.

With O=C(O)c1cc([N+](=O)[O-])ccc1O the Activity [4] was “Dose-dependent effect”, the Activity [5] was “Active” and the Activity [6] was “Active”. The Activity [2] was “Active”, the Activity [7] was “Active” and the IC50 (HEK293 [3]) was 5.3 mM. For the same molecule, the Ratio [8] was 1.3.

In the case of O=C(O)c1c(O)cccc1O, the Activity [2] is reported as “inactive” and the IC50 (HEK293 [3]) is reported as 10.6 mM.

In the case of OB(O)c1ccccc1O, the Activity (HEK293 [1]) is reported as 22.3%, the Activity [2] is reported as “Active” and the Activity (HEK293 [9]) is reported as “Toxic”. The IC50 (HEK293 [3]) was over 15 mM.

For Nc1ccc(O)c(C(=O)O)c1 [MESALAMINE], the Activity (HEK293 [1]) was 35.5%, the Activity [2] was “inactive” and the IC50 (HEK293 [3]) was over 15 mM.

In the case of CC(=O)Oc1ccccc1C(=O)O [ASPIRIN], the Activity [2] is reported as “inactive” and the IC50 (HEK293 [3]) is reported as 10.2 mM.

Work on O=C(O)CC(=O)O [MALONIC ACID] yielded an IC50 (HEK293 [3]) of 9.7 mM.

O=C(O)Cc1ccccc1O was tested, and the Activity [2] was “Active” and the IC50 (HEK293 [3]) was 12.1 mM.

In the case of O=C(O)c1cc(O)ccc1O [GENTISIC ACID], the Activity (HEK293 [1]) is reported as 46.8%, the Activity [2] is reported as “inactive” and the IC50 (HEK293 [3]) is reported as over 15 mM.

With Nc1ccccc1CCO the Activity (HEK293 [1]) was 35.8%, the Activity [2] was “inactive” and the IC50 (HEK293 [3]) was over 15 mM.

With O=C(O)c1ccccc1S [THIOSALICYLIC ACID] the Activity [2] was “inactive” and the IC50 (HEK293 [3]) was 12.7 mM.

For O=C(O)c1cccc(O)c1O [2,3-DIHYDROXYBENZOIC ACID], the Activity (HEK293 [1]) was 47.4%, the Activity [2] was “inactive” and the IC50 (HEK293 [3]) was over 15 mM.

For OCCc1ccccc1O, the Activity (HEK293 [1]) was 38.3%, the Activity [2] was “Active” and the Activity (HEK293 [9]) was “Toxic”. For the same molecule, the IC50 (HEK293 [3]) was over 15 mM.

Nc1ccc(CO)cc1 showed an IC50 (HEK293 [3]) of 12.7 mM.

With OCc1ccccc1O [SALICYL ALCOHOL] the Activity (HEK293 [1]) was 25.3%, the Activity [2] was “inactive” and the IC50 (HEK293 [3]) was over 15 mM.

With O=C(O)c1ccccc1O [SALICYLIC ACID] the Activity [4] was “Dose-dependent effect”, the Activity [6] was “inactive” and the Activity (HEK293 [1]) was 4.2%. The IC50 (HEK293 [3]) was over 15 mM and the Ratio [8] was 1.

In the case of Nc1cccc(CO)c1, the Activity (HEK293 [1]) is reported as 46.7% and the IC50 (HEK293 [3]) is reported as over 15 mM.

O=C(O)c1ccc([N+](=O)[O-])cc1O was tested, and the Activity [2] was “Active”, the Activity (HEK293 [9]) was “Toxic” and the IC50 (HEK293 [3]) was 12.5 mM.

In the case of Nc1ccccc1C(=O)O [ANTHRANILIC ACID], the Activity (HEK293 [1]) is reported as 46.9%, the Activity [2] is reported as “inactive” and the IC50 (HEK293 [3]) is reported as over 15 mM.

In the case of Cc1ccc(O)c(C(=O)O)c1, the Activity [4] is reported as “Dose-dependent effect”, the Activity [6] is reported as “Active” and the Activity [10] is reported as “Active”. It also gave an IC50 (HEK293 [3]) of 9.8 mM and a Ratio [8] of 1.7.

In the case of Nc1ccccc1CO [ISATOIC ANHYDRIDE], the Activity [11] is reported as “Active”, the Activity [4] is reported as “Dose-dependent effect” and the Activity [12] is reported as “Active”. For the same molecule, the Ratio [13] was 100, the Activity [14] was “Active” and the Ratio [15] was 0.9. The Ratio [16] was 1.8 and the Activity [17] was “Active”.
